This is an account of results in paper PMC5323440 (World Journal of Gastroenterology, 2017).

Marks after values point to notes of the source that are not given here.

Series [1] concerns TNBS-induced colitis. In words: TNBS-induced experimental colitis: clinical activity score rate. Format: in vivo, Wistar rats. Particulars: for Clinical activity score rate, 6 d: day 6, oral treatment day 6 to 10; for Clinical activity score rate, 6 d / Clinical activity score rate, 7 d / Clinical activity score rate, 8 d / Clinical activity score rate, 9 d / Clinical activity score rate, 10 d / Clinical activity score rate, 11 d: score 0-4; for Clinical activity score rate, 7 d: day 7, oral treatment day 6 to 10; for Clinical activity score rate, 8 d: day 8, oral treatment day 6 to 10; for Clinical activity score rate, 9 d: day 9, oral treatment day 6 to 10; for Clinical activity score rate, 10 d: day 10, oral treatment day 6 to 10; for Clinical activity score rate, 11 d: day 11, after oral treatment day 6 to 10. The gist of the method: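 Male Wistar rats (200-230 g, n = 6/group), starved 48 h, given intrarectal TNBS 100 mg/kg in 50% v/v ethanol (0.25 mL) on day 3. Oral dosing days 6-10 as 1% sodium CMC suspension, equimolar to parent acid. Weight loss, stool consistency and rectal bleeding each scored 0-4 daily and averaged per group. Two-way ANOVA with Bonferroni versus disease control.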

For series [2], the system named is chronic UC. Particulars: chronic UC patients ref 24; cited from earlier work.
In series [3] the test system is myeloperoxidase (MPO). Nature of the series: TNBS-induced experimental colitis: colonic MPO activity. It is filed as in vivo, Wistar rats. Particulars: TNBS colitis rats, day 11, oral treatment day 6 to 10. A digest of the protocol: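 Colon dissected on day 11 from TNBS-colitic male Wistar rats (intrarectal TNBS 100 mg/kg in 50% ethanol on day 3; oral dosing in 1% sodium CMC days 6-10; n = 6). MPO assayed by a published method, one unit degrading […] hydrogen peroxide at 25 °C. Reported as […]; one-way ANOVA with Dunnett's test.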

The conditions of series [4]: released from SLZ in the colon; cited from earlier work.
Series [5] can be described thus: Aqueous solubility in distilled water. It is filed as physicochemical. To be noted: 25 ± 1 °C.
Series [6] is described as follows: Partition coefficient, n-octanol/water, shake flask method. It is filed as physicochemical.
Series [7] is described as follows: In vivo pharmacokinetics in plasma after oral administration. Particulars: rat. More on the design: species or system Wistar rats. A digest of the protocol: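 Male Wistar rats (200-250 g, n = 6) housed in metabolic cages, fasted 24 h, water ad libitum. Single oral dose of prodrug (377.5 mg) or parent acid (270 mg) suspended in sodium CMC in saline (1 mL). Retro-orbital blood taken at 0 min, every 15 min for 1 h, bi-hourly to 12 h, and at 24 h, into EDTA tubes. Plasma quantified by HPLC against 80% human plasma calibration.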

On to `N[C@@H](Cc1c[nH]c2ccccc12)C(=O)O` [T, L-tryptophan], for which, in series [1], the “Clinical activity score rate, 6 d” value is recorded as 2.44 ± 0.69; the “Clinical activity score rate, 7 d” value was found to be 2.60 ± 0.58; the “Clinical activity score rate, 8 d” value came to 2.94 ± 0.82; the “Clinical activity score rate, 9 d” value came out at 2.66 ± 0.66. In addition, in series [1], the “Clinical activity score rate, 10 d” value is 2.16 ± 1.08 and the “Clinical activity score rate, 11 d” value is 1.88 ± 1.17 ^a.
With `N[C@@H](Cc1ccc(O)cc1)C(=O)O` [TY, L-tyrosine], in series [1], the “Clinical activity score rate, 6 d” value is 2.11 ± 0.84; the “Clinical activity score rate, 7 d” value is 2.55 ± 0.50; the “Clinical activity score rate, 8 d” value was determined as 3.22 ± 1.07; the “Clinical activity score rate, 9 d” value is on record as 3.33 ± 1.15. In series [1], the “Clinical activity score rate, 10 d” value came out at 2.72 ± 1.49 and the “Clinical activity score rate, 11 d” value was 2.33 ± 1.45^NS.
As to `O=C(O)c1cc(/N=N/c2ccc(S(=O)(=O)Nc3ccccn3)cc2)ccc1O` [SLZ, Sulfasalazine], in series [2], the Remission rate was 75%. Besides, in series [1], the “Clinical activity score rate, 6 d” value was 2.88 ± 0.83; the “Clinical activity score rate, 7 d” value turned out to be 2.44 ± 0.50; the “Clinical activity score rate, 8 d” value is 1.61 ± 1.13; the “Clinical activity score rate, 9 d” value is on record as 1.11 ± 1.01. In series [1], the “Clinical activity score rate, 10 d” value turned out to be 0.72 ± 0.75 and the “Clinical activity score rate, 11 d” value is on record as 0.38 ± 0.60 ^e. Also, in series [3], the “Colonic MPO activity” value is on record as 36.21 mU/100 mg tissue.
As to `N[C@@H](Cc1c[nH]cn1)C(=O)O` [H, L-histidine], in series [1], the “Clinical activity score rate, 6 d” value was found to be 2.33 ± 0.67; the “Clinical activity score rate, 7 d” value is listed as 2.55 ± 0.50; the “Clinical activity score rate, 8 d” value worked out at 2.88 ± 0.83; the “Clinical activity score rate, 9 d” value is on record as 2.77 ± 0.69. In series [1], the “Clinical activity score rate, 10 d” value was determined as 2.60 ± 0.82 and the “Clinical activity score rate, 11 d” value is 2.00 ± 1.00^NS.
As for `N[C@H](Cc1ccccc1)C(=O)O` [P, D-phenylalanine], in series [1], the “Clinical activity score rate, 6 d” value worked out at 2.22 ± 0.83; the “Clinical activity score rate, 7 d” value is recorded as 2.55 ± 0.50; the “Clinical activity score rate, 8 d” value was determined as 3.16 ± 1.04; the “Clinical activity score rate, 9 d” value turned out to be 3.33 ± 1.15. Moreover, in series [1], the “Clinical activity score rate, 10 d” value is given as 2.66 ± 1.44 and the “Clinical activity score rate, 11 d” value is given as 2.27 ± 1.13^NS.
For `Nc1ccc(O)c(C(=O)O)c1` [Prodrug 5-ASA, 5-aminosalicylate], in series [4], the “Fraction entering circulation by absorption from large intestine” value is listed as 30%.
In the case of `C[C@H]1[C@H](C)CC[C@]2(C)CC[C@]3(C)C(=CC[C@@H]4[C@@]5(C)CC[C@@H](O)[C@](C)(C(=O)O)[C@@H]5CC[C@]43C)[C@H]12` [BBA, β-boswellic acid], in series [1], the “Clinical activity score rate, 6 d” value stood at 2.77 ± 1.34; the “Clinical activity score rate, 7 d” value came out at 3.00 ± 1.00; the “Clinical activity score rate, 8 d” value worked out at 2.33 ± 0.57; the “Clinical activity score rate, 9 d” value is recorded as 1.99 ± 0.66. Moreover, in series [1], the “Clinical activity score rate, 10 d” value is reported as 1.33 ± 1.15 and the “Clinical activity score rate, 11 d” value is recorded as 0.99 ± 1.10 ^e. In addition, the “Minimized clinical activity score rate” value in series [1] (oral treatment day 6 to 10) is 79%. Also, the “Aq. Solubility” value in series [5] is given as “practically insoluble”. For the same compound, in series [6], the “log Poct” value is 9.3. Moreover, in series [7], the “Time of disappearance of BBA from blood” value is listed as 24 h, the “Time of first appearance of BBA in blood” value amounted to 30 min and the “Time of maximum BBA in blood” value is reported as 240 min. The “Colonic MPO activity” value in series [3] is listed as 60.71 mU/100 mg tissue.
